According to ChEMBL document CHEMBL1145494, “Covalent dimer species of beta-defensin Defr1 display potent antimicrobial activity against multidrug-resistant bacterial pathogens” (2007):
≈ marks a conversion by molar mass, not a printed value. Residues, ends and D or L forms follow the SMILES beside them.

Tests used:
Pseudomonas aeruginosa [1] = assay: Antibacterial activity against Pseudomonas aeruginosa PAO1; type: functional
In short: (§1)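 Bacteria grown to mid-log phase in Iso-Sensitest broth, diluted to 1 × 10^6 to 5 × 10^6 CFU/ml in 10 mM potassium phosphate, pH 7.4, with 1% (vol/vol) Iso-Sensitest broth. Peptide dilutions incubated with 100 μl of cells (1 × 10^5 to 5 × 10^5 CFU) at 37°C for 3 h. 10-fold dilutions plated and CFU counted next day. MBC = concentration giving >99.99% kill of inoculum. Triplicate on three occasions, mean taken.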

Pseudomonas aeruginosa [2] = assay: Antibacterial activity against meropenem and colistin-resistant Pseudomonas aeruginosa C3425; type: functional; in short: as §1
Pseudomonas aeruginosa [3] = assay: Antibacterial activity against tobramycin-resistant Pseudomonas aeruginosa H183; type: functional; in short: as §1
Pseudomonas aeruginosa [4] = assay: Antibacterial activity against tobramycin-resistant Pseudomonas aeruginosa C4269; type: functional; in short: as §1
Pseudomonas aeruginosa [5] = assay: Antibacterial activity against meropenem and tobramycin-resistant Pseudomonas aeruginosa C3781; type: functional; in short: as §1
Escherichia coli = assay: Antibacterial activity against Escherichia coli ATCC 25922; type: functional
In short: (§2)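 Mid-log cultures grown in Iso-Sensitest broth, diluted to 1 × 10^6 to 5 × 10^6 CFU/ml in 10 mM potassium phosphate with 1% (vol/vol) Iso-Sensitest broth, pH 7.4. Peptide at various concentrations was incubated with 1 × 10^5 to 5 × 10^5 CFU in 100 μl at 37°C for 3 h. 10-fold dilutions were plated and CFU counted next day. MBC was taken as >99.99% killing of the inoculum, as the mean of triplicates on three independent occasions.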

Burkholderia cepacia = assay: Antibacterial activity against Burkholderia cepacia ATCC 25416; type: functional; in short: as §2
Burkholderia cenocepacia = assay: Antibacterial activity against Burkholderia cenocepacia ATCC BAA-245; type: functional; in short: as §2
[6] = test system: Stenotrophomonas maltophilia; assay: Antibacterial activity against ciprofloxacin, meropenem and tobramycin-resistant Stenotrophomonas maltophilia C1980; type: functional; in short: as §1
[7] = test system: Stenotrophomonas maltophilia; assay: Antibacterial activity against ciprofloxacin, meropenem and colistin-resistant Stenotrophomonas maltophilia C3625; type: functional; in short: as §1
[8] = test system: Stenotrophomonas maltophilia; assay: Antibacterial activity against meropenem and tobramycin-resistant Stenotrophomonas maltophilia C3627; type: functional; in short: as §1
[9] = test system: Bordetella bronchiseptica; assay: Antibacterial activity against Bordetella bronchiseptica J3083; type: functional; in short: as §2
Ralstonia pickettii = assay: Antibacterial activity against Ralstonia pickettii R4050/C3079; type: functional; in short: as §2
Cupriavidus necator = assay: Antibacterial activity against Ralstonia eutropha ATCC 17697; type: functional; in short: as §2
Acinetobacter baumannii = assay: Antibacterial activity against Acinetobacter baumannii ATCC 19606; type: functional; in short: as §2
Enterococcus faecalis = assay: Antibacterial activity against Enterococcus faecalis ATCC 700802; type: functional; in short: as §2
Staphylococcus aureus [10] = assay: Antibacterial activity against Staphylococcus aureus ATCC 25923; type: functional; in short: as §2
Candida albicans = assay: Antifungal activity against Candida albicans J2922; type: functional
Staphylococcus aureus [11] = assay: Antibacterial activity against ciprofloxacin and methicillin-resistant Staphylococcus aureus J2918
[12] = test system: Stenotrophomonas maltophilia; assay: Antibacterial activity against ciprofloxacin and meropenem-resistant Stenotrophomonas maltophilia C3626
Pseudomonas aeruginosa [13] = assay: Antibacterial activity against Pseudomonas aeruginosa in presence of 50 mM NaCl; type: functional
In short: (§3)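 P. aeruginosa PAO1 (1 × 10^5 CFU in 100 μl) in 10 mM potassium phosphate with 1% (vol/vol) Iso-Sensitest, pH 7.4, containing NaCl (0 to 200 mM). Challenged with peptide in doubling dilutions from 0 to 150 μg/ml at 37°C for 3 h, then plated for CFU. MBC (>99.99% killing) was determined at each NaCl concentration.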

Pseudomonas aeruginosa [14] = assay: Antibacterial activity against Pseudomonas aeruginosa in presence of 100 mM NaCl; type: functional; in short: as §3
Pseudomonas aeruginosa [15] = assay: Antibacterial activity against Pseudomonas aeruginosa in presence of 150 mM NaCl; type: functional; in short: as §3
Pseudomonas aeruginosa [16] = assay: Antibacterial activity against Pseudomonas aeruginosa in presence of 200 mM NaCl; type: functional; in short: as §3

Compound: CC[C@H](C)[C@H](NC(=O)CNC(=O)CNC(=O)[C@H](CC(N)=O)NC(=O)[C@H](CCCNC(=N)N)NC(=O)[C@@H](NC(=O)[C@H](Cc1ccc(O)cc1)NC(=O)[C@@H](NC(=O)[C@@H](NC(=O)[C@@H]1CCCN1C(=O)[C@@H](N)CC(=O)O)C(C)C)[C@@H](C)O)[C@@H](C)CC)C(=O)N[C@@H](CS)C(=O)N[C@@H](CCC(N)=O)C(=O)N[C@@H](Cc1ccc(O)cc1)C(=O)N[C@@H](CCCNC(=N)N)C(=O)N[C@@H](CS)C(=O)N[C@H](C(=O)NCC(=O)N[C@@H](CC(C)C)C(=O)N[C@@H](CCCNC(=N)N)C(=O)N[C@@H](Cc1cnc[nH]1)C(=O)N[C@@H](CCCCN)C(=O)N[C@H](C(=O)NCC(=O)N[C@H](C(=O)N[C@@H](CS)C(=O)NCC(=O)N[C@@H](CO)C(=O)N1CCC[C@H]1C(=O)N[C@@H](Cc1ccccc1)C(=O)N[C@@H](CCCCN)C(=O)N[C@@H](CS)C(=O)N[C@@H](CS)C(=O)N[C@@H](CCCCN)C(=O)O)[C@@H](C)O)[C@@H](C)CC)[C@@H](C)CC (H-DPVTYIRNGGICQYRCIGLRHKIGTCGSPFKCCK-OH)
- MBC (Pseudomonas aeruginosa [1]): 6 µg/mL (≈ 1.58 µM)
- MBC (Pseudomonas aeruginosa [2]): 6 µg/mL (≈ 1.58 µM)
- MBC (Pseudomonas aeruginosa [3]): 6 µg/mL (≈ 1.58 µM)
- MBC (Pseudomonas aeruginosa [4]): 6 µg/mL (≈ 1.58 µM)
- MBC (Pseudomonas aeruginosa [5]): 6 µg/mL (≈ 1.58 µM)
- MBC (Escherichia coli): 8 µg/mL (≈ 2.11 µM)
- MBC (Burkholderia cepacia): > 100 µg/mL
- MBC (Burkholderia cenocepacia): > 100 µg/mL
- MBC [6]: 12.5 µg/mL (≈ 3.3 µM)
- MBC [7]: 6 µg/mL (≈ 1.58 µM)
- MBC [8]: 6 µg/mL (≈ 1.58 µM)
- MBC [9]: 6 µg/mL (≈ 1.58 µM)
- MBC (Ralstonia pickettii): 3 µg/mL (≈ 0.792 µM)
- MBC (Cupriavidus necator): 3 µg/mL (≈ 0.792 µM)
- MBC (Acinetobacter baumannii): 3 µg/mL (≈ 0.792 µM)
- MBC (Enterococcus faecalis): 6 µg/mL (≈ 1.58 µM)
- MBC (Staphylococcus aureus [10]): 10 µg/mL (≈ 2.64 µM)
- MBC (Candida albicans): 3 µg/mL (≈ 0.792 µM)
- MBC (Staphylococcus aureus [11]): 6 µg/mL (≈ 1.58 µM)
- MBC [12]: 3 µg/mL (≈ 0.792 µM)

Compound: H-DPVTYIRNGGIAQYRAIGLRHKIGTAGSPFKCAK-OH
- MBC (Pseudomonas aeruginosa [13]): 25 µg/mL
- MBC (Pseudomonas aeruginosa [14]): 25 µg/mL
- MBC (Pseudomonas aeruginosa [15]): 50 µg/mL
- MBC (Pseudomonas aeruginosa [16]): 50 µg/mL

Compound: POLYMYXIN B
- MBC (Pseudomonas aeruginosa [1]): 0.5 µg/mL
- MBC (Pseudomonas aeruginosa [2]): 1 µg/mL
- MBC (Pseudomonas aeruginosa [3]): 1 µg/mL
- MBC (Pseudomonas aeruginosa [4]): 1 µg/mL
- MBC (Pseudomonas aeruginosa [5]): 0.5 µg/mL
- MBC (Escherichia coli): 0.25 µg/mL
- MBC (Burkholderia cepacia): > 512 µg/mL
- MBC (Burkholderia cenocepacia): > 512 µg/mL
- MBC [6]: 32 µg/mL
- MBC [7]: 32 µg/mL
- MBC [8]: 64 µg/mL
- MBC [9]: 0.12 µg/mL
- MBC (Ralstonia pickettii): > 512 µg/mL
- MBC (Cupriavidus necator): 128 µg/mL
- MBC (Acinetobacter baumannii): 1 µg/mL
- MBC (Enterococcus faecalis): 256 µg/mL
- MBC (Staphylococcus aureus [10]): 256 µg/mL
- MBC (Candida albicans): > 512 µg/mL

Compound: CC[C@H](C)[C@H](NC(=O)CNC(=O)CNC(=O)[C@H](CC(N)=O)NC(=O)[C@H](CCCNC(=N)N)NC(=O)[C@@H](NC(=O)[C@H](CS)NC(=O)[C@@H](NC(=O)[C@@H](NC(=O)[C@@H]1CCCN1C(=O)[C@@H](N)CC(=O)O)C(C)C)[C@@H](C)O)[C@@H](C)CC)C(=O)N[C@@H](CS)C(=O)N[C@@H](CCC(N)=O)C(=O)N[C@@H](Cc1ccc(O)cc1)C(=O)N[C@@H](CCCNC(=N)N)C(=O)N[C@@H](CS)C(=O)N[C@H](C(=O)NCC(=O)N[C@@H](CC(C)C)C(=O)N[C@@H](CCCNC(=N)N)C(=O)N[C@@H](Cc1cnc[nH]1)C(=O)N[C@@H](CCCCN)C(=O)N[C@H](C(=O)NCC(=O)N[C@H](C(=O)N[C@@H](CS)C(=O)NCC(=O)N[C@@H](CO)C(=O)N1CCC[C@H]1C(=O)N[C@@H](Cc1ccccc1)C(=O)N[C@@H](CCCCN)C(=O)N[C@@H](CS)C(=O)N[C@@H](CS)C(=O)N[C@@H](CCCCN)C(=O)O)[C@@H](C)O)[C@@H](C)CC)[C@@H](C)CC (H-DPVTCIRNGGICQYRCIGLRHKIGTCGSPFKCCK-OH)
- MBC (Pseudomonas aeruginosa [1]): 50 µg/mL (≈ 13.4 µM)
- MBC (Pseudomonas aeruginosa [2]): 50 µg/mL (≈ 13.4 µM)
- MBC (Pseudomonas aeruginosa [3]): 100 µg/mL (≈ 26.8 µM)
- MBC (Pseudomonas aeruginosa [4]): > 100 µg/mL
- MBC (Pseudomonas aeruginosa [5]): 100 µg/mL (≈ 26.8 µM)
- MBC (Escherichia coli): > 100 µg/mL
- MBC (Burkholderia cepacia): > 100 µg/mL
- MBC (Burkholderia cenocepacia): > 100 µg/mL
- MBC [6]: > 100 µg/mL
- MBC [7]: > 100 µg/mL
- MBC [8]: > 100 µg/mL
- MBC [9]: > 100 µg/mL
- MBC (Ralstonia pickettii): > 100 µg/mL
- MBC (Cupriavidus necator): > 100 µg/mL
- MBC (Acinetobacter baumannii): 12.5 µg/mL (≈ 3.35 µM)
- MBC (Enterococcus faecalis): 100 µg/mL (≈ 26.8 µM)
- MBC (Staphylococcus aureus [10]): > 100 µg/mL
- MBC (Candida albicans): 25 µg/mL (≈ 6.71 µM)
- MBC (Staphylococcus aureus [11]): > 100 µg/mL
- MBC [12]: > 100 µg/mL
